A selection: hits, their analogues and other compounds. The true share with any hit is near 3.8%.
Beta cell apopt: beta cell apoptosis inhibition. INS-1E cytokine-induced death, ATP luminescence, 48 h; percent of positive-control rescue, neutral wells zero. protection from apoptosis, % (no concentration beside the values). actives 0.8% (n = 300,000). AID 435005;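 active = Every replicate reaches about 75%, or at least half do and their mean reaches it too, limit read from the data; inconclusive = At least half of replicates reach the limit but their mean does not; inactive = Under half of replicates reach the limit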;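 also: 0% = cytokine-treated negative control wells and 100% = positive control rescue; higher means more ATP so stronger rescue from cytokine killing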
MC4R antag cAMP: human MC4R antagonism in cAMP assay; P32245; inhibition, % at 6.5 µM; MC4R-expressing cells, MTII-stimulated cAMP, LANCE TR-FRET; actives 0.48% (n = 360,000);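 active = inhibition above its plate's cutoff, the mean of tested wells on that plate plus 3 SD, cut at about 29% in these data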;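 also: 0% = Melanotan II alone and 100% = Melanotan II plus saturating MCL0020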
Target sequence (P32245 whole entry, looked up): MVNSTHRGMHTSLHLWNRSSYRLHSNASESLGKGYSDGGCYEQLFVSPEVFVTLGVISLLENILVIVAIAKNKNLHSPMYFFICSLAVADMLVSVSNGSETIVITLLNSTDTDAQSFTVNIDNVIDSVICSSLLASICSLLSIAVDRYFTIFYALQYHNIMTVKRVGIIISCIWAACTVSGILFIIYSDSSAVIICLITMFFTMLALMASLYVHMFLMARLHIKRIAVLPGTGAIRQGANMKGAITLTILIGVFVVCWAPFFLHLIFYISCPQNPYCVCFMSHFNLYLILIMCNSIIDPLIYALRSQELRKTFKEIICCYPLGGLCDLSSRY
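Material – human MC4R-expressing U2OS cells · Repeats – no replicates · Detection – TR-FRET with Eu-cAMP and labeled anti-cAMP, 671 nm · Times – compound 30 min, challenge 1 h, detection 1 h · Compound – single nominal compound dose of 6.5 µM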
CSC inhib: blocks cancer stem cells | cancer stem cell-like cells viability, luminescence | inhibition, % at 7.5 µM | actives 1.1% (n = 300,000) | AID 2717; in the data active = inhibition above about 75%; inconclusive = no clear call, values can overlap the other calls; tested in HMLE shEcad cells
MC4R ag barr: activates human MC4R beta-arrestin recruitment; AID 540308; activation, % at 8.9 µM; U2OS MC4R beta-arrestin complementation, luminescence; percent of melanotan II response, DMSO zero; actives 0.98% (n = 360,000); P32245;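 active = activation above a per-plate cutoff, the mean activation of sample wells on that plate plus 3 SD, cut at about 8% in these data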
ANO1 activ: activators or potentiators of mouse TMEM16A chloride channel. Q8BHY3. HEK293 TMEM16A/YFP-H148Q/I152L, iodide quench fluorescence; hits give low values. B-score at 10 µM. actives 0.3% (n = 340,000). AID 623877;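 active = fluorescence-ratio B-score plate-corrected deviation score at least 3 library SD below zero, with starting fluorescence score within 5 deviations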;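 also: channel opened by trigger with iodide after compound preincubation; score built on the fluorescence ratio of max minus min over baseline; more negative score means more quench and so TMEM16A activation or potentiation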
TMEM16A inh: blocks the mouse calcium-activated chloride channel TMEM16A. HEK293 TMEM16A/YFP iodide influx fluorescence, ionomycin. normalized B-score (activity score, 25-100; higher = stronger inhibition) at 10 µM. actives 1.2% (n = 310,000);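 active = ratio plate-corrected score three or more library SD toward inhibition, starting fluorescence score within five deviations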;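 also: score derived from kinetic fluorescence span divided by baseline fluorescence per well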
MC4R barr ag: human MC4R beta-arrestin agonism confirmation; activation, % at 8.9 µM; shares compounds with MC4R ag barr; AID 602192; U2OS MC4R beta-arrestin recruitment, luminescence; scaled DMSO 0%, Melanotan II 100%; actives 31% (n = 2,400);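 active = mean activation across replicates above the hit cutoff set in the earlier primary screen, cut at about 8% in these data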
MOR DOR agonist: activates mu-delta opioid heterodimer, MC4R agonist counter-screen | shares compounds with MC4R ag barr | U2OS PathHunter beta-arrestin, beta-gal luminescence; percent of deltorphin B response, DMSO zero | activation, % at 9.2 µM | actives 5.8% (n = 2,400) | AID 602194;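 active = mean activation across replicates exceeds the hit threshold derived in the earlier primary screen, cut at about 18% in these data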;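 also: 100% = deltorphin B at 0.9 µM final and 0% = DMSO alone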
Numbers without * were called inactive; i = inactive; ? = inconclusive; . = no result given.

SMILES	Beta cell apopt	MC4R antag cAMP	CSC inhib	MC4R ag barr	ANO1 activ	TMEM16A inh	MC4R barr ag	MOR DOR agonist
CCc1ccc(NC(=O)c2ccc3c(c2)C(=O)N(Cc2ccco2)C3=O)cc1	-3.2	-9.9	-15.3	11.4*	i	i	5.6	2.8
CC(/C=N/NC(=O)c1ccc(Br)cc1)=C\c1ccccc1	1.6	0.6	7.2	28.1*	i	i	0.9	8.0
CC1(C(=O)NS(=O)(=O)c2ccc(Cl)cc2)CCN1C(=O)c1ccccc1CCc1ccccc1 (centres undefined)	.	7.5	.	0.8	.	.	.	.
Cc1ccccc1-n1c(SCC(=O)NC2CC2)nc2ccccc2c1=O	.	0.2	.	-0.1	.	.	.	.
C=C(C)CSc1nc2sc3c(c2c(=O)n1-c1ccc(C)cc1)CCN(C)C3	.	-3.5	.	-0.2	i	.	.	.
CC1(C(=O)NS(=O)(=O)C2CC2)CCCN(C(=O)c2ccco2)C1 (centres undefined)	.	12.0	.	1.9	.	.	.	.
CCOC(=O)Cc1cc(=O)n2[nH]c(-c3ccc(Cl)cc3)cc2n1	-6.4	-1.2	-5.4	0.9	i	i	.	.
COc1ccccc1NC(=O)Nc1nc(C(N)Cc2ccc(Cl)cc2)cs1 (centres undefined)	.	7.2	.	12.8*	.	.	22.0*	10.0
O=C(NCC1(c2ccccc2)CCCC1)C(=O)NCC1(c2ccccc2)CCCC1	.	10.3	.	0.8	i	.	.	.
Cc1cccc(-c2nsc(SCC(=O)Nc3nccs3)n2)c1	3.7	6.1	1.6	13.1*	i	i	0.0	7.9
Cn1nc(C(=O)OCC(=O)Nc2ccccc2[N+](=O)[O-])c2ccccc2c1=O	-2.9	0.7	.	0.9	i	.	.	.
O=C(O)Cc1c[nH]c2ccccc12	-0.8	6.5	1.4	-0.8	i	i	.	.
COC(=O)c1ccccc1NC(=O)COC(=O)Cc1ccc(S(=O)(=O)N2CCOCC2)s1	.	7.3	.	-1.0	i	.	.	.
O=C(c1ccoc1)N1CCN(c2cc(-c3cccnc3)nc3cc(-c4cccc(Cl)c4)nn23)CC1	.	19.8	.	10.8*	.	.	-0.3	3.3
COc1ccc(NCc2nnc(SCC(=O)c3ccc(OC)cc3)o2)cc1	2.2	15.2	3.6	-0.2	i	i	.	.
N/C(Cc1ccc(Cl)cc1)=N\OC(=O)c1cccc2ccccc12	20.5	3.1	5.5	10.6*	i	i	11.5*	12.9
COc1ccc(-n2nc3c(c2NC(=O)c2ccc4c(c2)OCO4)CS(=O)(=O)C3)cc1	-4.9	2.0	-14.5	0.0	i	i	.	.
COC(=O)N/N=C/c1ccc(-c2cccc(Cl)c2)o1	0.8	0.2	-3.2	-0.2	i	i	.	.
COc1ccc(-c2nc3c(Br)c(N)c(Br)cc3o2)cc1	.	9.1	-12.5	11.4*	i	i	7.6	4.3
O=C(COc1ccccc1)Nc1cccc(-c2nn[nH]n2)c1	.	5.4	15.8	-2.5	i	i	.	.
CC(=O)O[C@@H]1C[C@@]2(C)[C@@H](CC[C@H]2[C@@H](C)/C=C\CC(C)C)C2=C[C@@H](O)[C@@]3(O)C[C@@H](O)[C@H](O)C[C@]3(CO)[C@]21O	.	12.4	.	-0.6	.	.	.	.
CN(c1ccccc1)c1nc(N2CCCC2)nc(-n2ccnc2)n1	2.1	17.4	18.8	0.5	i	i	.	.
CCC(=O)N(c1ccc(C(=O)O)cc1)c1nc(-c2ccc(OC)cc2)c(C)s1	-5.1	19.2	-10.5	-1.8	i	i	.	.
CSc1sc(-c2nnc(SCC(=O)Nc3ccc(Cl)cc3)n2C)c2c1C=CCC2	1.0	11.9	12.3	15.7*	i	i	7.8	9.3
O=C1NC[C@@H](Cc2cccc3ccccc23)N(CCc2cc(C(F)(F)F)cc(C(F)(F)F)c2)C1=O	-10.8	-1.4	5.7	11.3*	i	i	9.8*	3.3
SMILES	Beta cell apopt	MC4R antag cAMP	CSC inhib	MC4R ag barr	ANO1 activ	TMEM16A inh	MC4R barr ag	MOR DOR agonist
Cc1ccc(OCC(=O)Nc2sc3c(c2C#N)CCC3)cc1	-3.1	2.6	-5.7	11.4*	i	i	0.9	2.6
CN(C)S(=O)(=O)c1ccc(NC(=O)COc2cccc3c2OC(C)(C)C3)cc1	.	20.8	.	-1.7	i	.	.	.
COC(=O)CCC(=O)OC1(C)C(=O)C=C2C=C(C3CC3)OC=C2C1=O (centres undefined)	4.7	.	-4.3	.	.	i	.	.
COc1ccc(OC)c(NC(=O)Nc2nc(C(N)CCc3ccccc3)cs2)c1 (centres undefined)	.	5.3	.	11.2*	.	.	36.5*	20.3*
COc1ccc(/C=C/C(=O)Nc2ccc(OC)cc2[N+](=O)[O-])cc1	5.4	-4.0	-6.4	31.9*	i	i	7.1	10.0
O=c1c2ccccc2nnn1CSc1nnc(Nc2ccccc2)s1	0.6	2.5	-0.2	10.2*	i	i	0.3	2.4
Nc1ccc(-n2c(N)c(C(=O)NCc3ccc4c(c3)OCO4)c3nc4ccccc4nc32)cc1	-13.0	5.8	-4.6	12.7*	i	i	0.9	3.8
CCCCCc1ccc(OCCCC[n+]2cccc(C)c2)c(CCCCC)c1	111.0*	10.7	109.4*	15.8*	i	100*	13.2*	5.7
Cc1ccc(-c2cc(C(=O)N(C)Cc3cnn(C)c3C)c3cc(Br)ccc3n2)cc1	15.0	13.0	18.9	9.7*	i	i	1.7	2.6
Cc1cc(NC(=O)c2cc(-c3ccc(O)cc3)on2)no1	-0.8	8.2	25.4	-1.3	i	i	.	.
Cc1cc(C)c(C#N)c(SCC(=O)Nc2nnc(-c3ccccc3)s2)n1	0.9	0.4	5.4	16.4*	i	i	1.9	4.5
CCc1cccc2c(C(=O)CN3C(=O)N(C)C4(CCCCC4)C3=O)c[nH]c12	-0.2	0.0	.	-2.6	i	.	.	.
O=C(CCN1CCN(C/C=C/c2ccccc2)CC1)Nc1ccc(Cl)cc1	-0.9	8.3	21.0	-0.8	i	i	.	.
c1ccc(C(CN2CCCCC2)Oc2ccccn2)cc1 (centres undefined)	.	-0.8	.	-1.0	i	.	.	.
O=C(N/N=C/c1cccc(OCc2ccccc2)c1)c1ccc(Br)cc1	7.5	5.2	13.5	17.4*	i	i	-1.6	5.7
O=C(/C=C/c1ccc2c(c1)OCO2)Nc1nc2ccccc2s1	58.0	-5.3	67.3	-1.1	i	i	.	.
CC1=CC(=C2C(=O)c3ccccc3C2=O)C=C(C)O1	6.7	-1.0	17.6	-1.5	i	i	.	.

Screens deposited in PubChem by several laboratories.
